Experimental data as given in ChEMBL document CHEMBL1629528 (J Med Chem, 2010).
Calls of active or inactive are those of the source. The calls are words filed in the database; no cut-off is given here.

Legend:
[1] = target: T1, 5-hydroxytryptamine receptor 1D (Homo sapiens, UniProt P28221); assay: Displacement of [3H]5-HT from human recombinant 5-HT1D receptor expressed in CHO cells; format: cell-based
[2] = target: T2, 5-hydroxytryptamine receptor 1A (Homo sapiens, UniProt P08908); assay: Displacement of [3H]WAY100635 from human recombinant 5-HT1A receptor expressed in CHO cells; format: cell-based
T2 sequence (P08908 whole entry): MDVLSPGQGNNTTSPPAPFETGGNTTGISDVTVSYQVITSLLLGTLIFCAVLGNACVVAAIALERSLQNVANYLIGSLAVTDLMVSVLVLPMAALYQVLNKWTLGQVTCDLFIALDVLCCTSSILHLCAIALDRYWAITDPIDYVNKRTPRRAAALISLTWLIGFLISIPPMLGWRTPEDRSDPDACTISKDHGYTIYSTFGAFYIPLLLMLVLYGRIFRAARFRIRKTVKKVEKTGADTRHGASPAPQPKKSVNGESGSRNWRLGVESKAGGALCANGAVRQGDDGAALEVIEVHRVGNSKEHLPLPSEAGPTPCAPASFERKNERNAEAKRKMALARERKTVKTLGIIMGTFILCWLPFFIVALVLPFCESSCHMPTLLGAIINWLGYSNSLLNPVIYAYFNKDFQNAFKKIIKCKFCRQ

[3] = target: T3, 5-hydroxytryptamine receptor 1B (Homo sapiens, UniProt P28222); assay: Displacement of [3H]5-HT from human recombinant 5-HT1B receptor expressed in CHO cells; format: cell-based
[4] = target: Sodium-dependent serotonin transporter (Rattus norvegicus, UniProt P31652); assay: Inhibition of [3H]5-HT uptake at SERT in rat cortical synaptosomes; format: subcellular, Brain
[5] = target: 5-hydroxytryptamine receptor 2B (Homo sapiens, UniProt P41595); assay: Binding affinity to human recombinant 5-HT2B receptor by radioligand displacement assay
D(3) dopamine receptor = D(3) dopamine receptor (Homo sapiens, UniProt P35462); assay: Binding affinity to human recombinant dopamine D3 receptor by radioligand displacement assay
[6] = target: 5-hydroxytryptamine receptor 6 (Homo sapiens, UniProt P50406); assay: Binding affinity to human recombinant 5-HT6 receptor by radioligand displacement assay
[7] = target: Voltage-gated inwardly rectifying potassium channel KCNH2 (Homo sapiens, UniProt Q12809); assay: Displacement of [3H]dofetilide from human ERG by SPA
[8] = target: 5-hydroxytryptamine receptor 2A (Homo sapiens, UniProt P28223); assay: Binding affinity to human recombinant 5-HT2A receptor by radioligand displacement assay
[9] = target: 5-hydroxytryptamine receptor 7 (Homo sapiens, UniProt P34969); assay: Binding affinity to human recombinant 5-HT7 receptor by radioligand displacement assay
[10] = target: T4, 5-hydroxytryptamine receptor 2C (Homo sapiens, UniProt P28335); assay: Binding affinity to human recombinant 5-HT2C receptor by radioligand displacement assay
T4 sequence (P28335 whole entry): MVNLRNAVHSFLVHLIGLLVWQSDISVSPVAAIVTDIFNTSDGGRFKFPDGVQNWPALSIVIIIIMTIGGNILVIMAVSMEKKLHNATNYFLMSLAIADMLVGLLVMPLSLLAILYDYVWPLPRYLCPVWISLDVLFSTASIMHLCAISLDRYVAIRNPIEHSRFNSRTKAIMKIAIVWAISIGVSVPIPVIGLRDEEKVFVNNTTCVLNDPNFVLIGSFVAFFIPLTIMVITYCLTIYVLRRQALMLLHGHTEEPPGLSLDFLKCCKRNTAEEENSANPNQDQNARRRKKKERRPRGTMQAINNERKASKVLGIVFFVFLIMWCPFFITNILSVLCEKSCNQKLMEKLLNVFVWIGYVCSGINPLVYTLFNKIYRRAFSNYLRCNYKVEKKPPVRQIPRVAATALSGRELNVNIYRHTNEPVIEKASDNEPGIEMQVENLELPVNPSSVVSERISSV

D(2) dopamine receptor = D(2) dopamine receptor (Homo sapiens, UniProt P14416); assay: Binding affinity to human recombinant dopamine D2 receptor by radioligand displacement assay
[11] = target: T3, 5-hydroxytryptamine receptor 1B; assay: Inverse agonist activity at human recombinant 5-HT1B receptor expressed in CHO cells by [S35]GTPgammaS binding assay; format: functional, cell-based
In short: (§1)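 [35S]-GTPγS binding in membranes from 10^6 cells (HEK293 for 5-HT1A; CHO for 5-HT1B, 5-HT1D), preincubated 30 min at 30 °C with compound in 20 mM HEPES pH 7.4, 3 mM MgCl2, 100 mM NaCl, 10 μM GDP, 0.2 mM ascorbate. 100 pM [35S]-GTPγS added, 30 min more at 30 °C; nonspecific with 20 μM GTPγS; filtration and scintillation counting.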

[12] = target: T1, 5-hydroxytryptamine receptor 1D; assay: Inverse agonist activity at human recombinant 5-HT1D receptor expressed in CHO cells by [S35]GTPgammaS binding assay; format: functional, cell-based; in short: as §1
[13] = target: T5, 5-hydroxytryptamine receptor 1A (Homo sapiens) (UniProt P08908); assay: Intrinsic activity at human recombinant 5-HT1A receptor expressed in HEK293 cells by [S35]GTPgammaS binding assay relative to 5-HT; format: functional, cell-based; in short: as §1
T5 sequence (whole entry): T2 sequence (P08908 whole entry)

[14] = target: T1, 5-hydroxytryptamine receptor 1D; assay: Intrinsic activity at human recombinant 5-HT1D receptor expressed in CHO cells by [S35]GTPgammaS binding assay relative to 5-HT; format: functional, cell-based; in short: as §1
[15] = target: T3, 5-hydroxytryptamine receptor 1B; assay: Intrinsic activity at human recombinant 5-HT1B receptor expressed in CHO cells by [S35]GTPgammaS binding assay relative to 5-HT; format: functional, cell-based; in short: as §1
[16] = target: T5, 5-hydroxytryptamine receptor 1A (Homo sapiens); assay: Inverse agonist activity at human recombinant 5-HT1A receptor expressed in HEK293 cells by [S35]GTPgammaS binding assay; format: functional, cell-based; in short: as §1

Sequence of 5-hydroxytryptamine receptor 2B (P41595 whole entry): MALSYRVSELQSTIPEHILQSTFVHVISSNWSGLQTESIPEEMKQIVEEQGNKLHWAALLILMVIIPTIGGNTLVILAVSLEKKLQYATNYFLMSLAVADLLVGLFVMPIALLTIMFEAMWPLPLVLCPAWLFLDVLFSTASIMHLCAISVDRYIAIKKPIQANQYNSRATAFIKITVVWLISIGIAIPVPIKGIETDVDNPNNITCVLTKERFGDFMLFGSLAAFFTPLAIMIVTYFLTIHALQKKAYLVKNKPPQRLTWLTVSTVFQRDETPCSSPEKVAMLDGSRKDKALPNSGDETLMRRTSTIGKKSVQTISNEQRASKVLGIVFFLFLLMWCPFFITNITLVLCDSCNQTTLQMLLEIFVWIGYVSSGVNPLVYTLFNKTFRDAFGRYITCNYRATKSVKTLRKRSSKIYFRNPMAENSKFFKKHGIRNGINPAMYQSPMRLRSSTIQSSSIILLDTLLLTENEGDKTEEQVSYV
Sequence of 5-hydroxytryptamine receptor 7 (P34969 whole entry): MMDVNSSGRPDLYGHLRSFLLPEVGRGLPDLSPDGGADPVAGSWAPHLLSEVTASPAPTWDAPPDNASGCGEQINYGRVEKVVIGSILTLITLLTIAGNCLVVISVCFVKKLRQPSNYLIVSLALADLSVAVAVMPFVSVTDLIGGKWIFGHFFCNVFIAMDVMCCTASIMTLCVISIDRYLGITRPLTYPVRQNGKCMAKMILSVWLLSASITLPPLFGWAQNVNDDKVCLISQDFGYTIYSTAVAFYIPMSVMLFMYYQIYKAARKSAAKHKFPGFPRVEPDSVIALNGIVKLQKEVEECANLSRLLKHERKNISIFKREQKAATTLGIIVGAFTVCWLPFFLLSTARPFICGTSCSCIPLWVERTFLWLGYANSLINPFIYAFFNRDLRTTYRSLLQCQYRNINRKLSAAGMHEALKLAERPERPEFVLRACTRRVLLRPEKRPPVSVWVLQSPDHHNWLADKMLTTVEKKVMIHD
Sequence of D(2) dopamine receptor (P14416 whole entry): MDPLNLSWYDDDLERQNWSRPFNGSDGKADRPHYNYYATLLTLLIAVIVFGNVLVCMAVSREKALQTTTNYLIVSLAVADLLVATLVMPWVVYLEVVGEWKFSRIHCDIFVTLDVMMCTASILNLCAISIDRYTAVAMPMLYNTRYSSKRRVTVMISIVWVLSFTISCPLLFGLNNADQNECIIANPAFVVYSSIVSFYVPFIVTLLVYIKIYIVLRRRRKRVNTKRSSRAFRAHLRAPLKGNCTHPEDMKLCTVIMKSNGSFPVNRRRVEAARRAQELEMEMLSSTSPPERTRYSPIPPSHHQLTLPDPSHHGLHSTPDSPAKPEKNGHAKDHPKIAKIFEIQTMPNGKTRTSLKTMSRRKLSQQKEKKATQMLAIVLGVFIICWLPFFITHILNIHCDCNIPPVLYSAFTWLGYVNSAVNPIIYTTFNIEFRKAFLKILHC
Sequence of 5-hydroxytryptamine receptor 6 (P50406 whole entry): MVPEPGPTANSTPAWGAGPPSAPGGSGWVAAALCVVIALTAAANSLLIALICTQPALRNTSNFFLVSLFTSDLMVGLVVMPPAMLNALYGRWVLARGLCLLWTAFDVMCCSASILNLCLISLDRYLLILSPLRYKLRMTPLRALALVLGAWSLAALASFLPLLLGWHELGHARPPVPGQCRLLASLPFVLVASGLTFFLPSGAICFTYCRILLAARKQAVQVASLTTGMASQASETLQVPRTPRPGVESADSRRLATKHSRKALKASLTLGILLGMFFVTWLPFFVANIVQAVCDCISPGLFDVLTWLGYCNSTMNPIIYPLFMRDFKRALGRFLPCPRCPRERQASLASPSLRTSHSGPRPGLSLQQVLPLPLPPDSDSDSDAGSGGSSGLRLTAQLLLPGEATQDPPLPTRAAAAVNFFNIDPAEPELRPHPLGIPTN
T1 sequence (P28221 whole entry): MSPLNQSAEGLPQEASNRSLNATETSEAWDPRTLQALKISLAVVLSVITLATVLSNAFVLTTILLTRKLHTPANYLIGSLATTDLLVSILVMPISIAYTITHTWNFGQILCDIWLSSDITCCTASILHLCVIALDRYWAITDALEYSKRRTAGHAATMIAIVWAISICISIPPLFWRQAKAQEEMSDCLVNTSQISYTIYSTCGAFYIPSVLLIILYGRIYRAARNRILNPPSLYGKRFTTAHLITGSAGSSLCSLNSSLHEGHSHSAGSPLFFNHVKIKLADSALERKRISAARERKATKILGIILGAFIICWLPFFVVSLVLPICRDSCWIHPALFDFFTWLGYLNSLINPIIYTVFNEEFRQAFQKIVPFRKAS
T3 sequence (P28222 whole entry): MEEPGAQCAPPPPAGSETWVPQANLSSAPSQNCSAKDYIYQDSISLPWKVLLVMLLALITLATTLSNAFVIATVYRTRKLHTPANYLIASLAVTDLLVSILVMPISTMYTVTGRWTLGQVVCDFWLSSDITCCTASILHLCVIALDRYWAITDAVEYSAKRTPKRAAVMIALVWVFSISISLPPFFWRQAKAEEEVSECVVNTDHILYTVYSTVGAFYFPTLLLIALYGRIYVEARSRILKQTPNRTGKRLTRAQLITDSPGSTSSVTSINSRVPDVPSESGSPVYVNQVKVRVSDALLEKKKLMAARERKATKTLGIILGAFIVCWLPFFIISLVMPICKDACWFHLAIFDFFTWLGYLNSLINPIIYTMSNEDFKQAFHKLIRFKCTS
Sequence of D(3) dopamine receptor (P35462 whole entry): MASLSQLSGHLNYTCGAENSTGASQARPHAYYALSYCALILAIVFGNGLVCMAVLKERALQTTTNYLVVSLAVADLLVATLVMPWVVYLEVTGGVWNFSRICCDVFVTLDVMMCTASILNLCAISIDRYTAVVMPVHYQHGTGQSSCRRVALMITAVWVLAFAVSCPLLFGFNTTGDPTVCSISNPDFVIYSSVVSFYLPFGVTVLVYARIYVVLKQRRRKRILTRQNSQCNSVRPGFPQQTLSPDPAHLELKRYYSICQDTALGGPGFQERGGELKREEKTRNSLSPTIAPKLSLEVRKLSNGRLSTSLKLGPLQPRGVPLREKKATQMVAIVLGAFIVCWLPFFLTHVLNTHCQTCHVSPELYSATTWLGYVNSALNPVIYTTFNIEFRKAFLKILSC
Sequence of Sodium-dependent serotonin transporter (P31652 whole entry): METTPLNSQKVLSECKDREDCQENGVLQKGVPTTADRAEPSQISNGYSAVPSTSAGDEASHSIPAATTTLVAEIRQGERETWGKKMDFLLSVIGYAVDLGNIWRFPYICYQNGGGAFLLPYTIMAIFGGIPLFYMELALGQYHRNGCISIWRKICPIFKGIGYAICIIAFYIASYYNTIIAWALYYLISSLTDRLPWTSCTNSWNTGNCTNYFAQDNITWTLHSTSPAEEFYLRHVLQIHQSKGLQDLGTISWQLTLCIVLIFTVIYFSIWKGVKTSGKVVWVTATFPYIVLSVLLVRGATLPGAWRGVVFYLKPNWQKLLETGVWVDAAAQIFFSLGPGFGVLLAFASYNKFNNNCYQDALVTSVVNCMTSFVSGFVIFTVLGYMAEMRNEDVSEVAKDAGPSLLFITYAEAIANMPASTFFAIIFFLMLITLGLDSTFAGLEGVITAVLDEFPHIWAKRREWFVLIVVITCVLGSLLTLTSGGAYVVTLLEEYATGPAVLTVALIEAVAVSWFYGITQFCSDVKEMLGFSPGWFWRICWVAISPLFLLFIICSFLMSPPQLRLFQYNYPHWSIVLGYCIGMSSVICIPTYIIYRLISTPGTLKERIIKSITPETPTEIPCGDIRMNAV
Sequence of 5-hydroxytryptamine receptor 2A (P28223 whole entry): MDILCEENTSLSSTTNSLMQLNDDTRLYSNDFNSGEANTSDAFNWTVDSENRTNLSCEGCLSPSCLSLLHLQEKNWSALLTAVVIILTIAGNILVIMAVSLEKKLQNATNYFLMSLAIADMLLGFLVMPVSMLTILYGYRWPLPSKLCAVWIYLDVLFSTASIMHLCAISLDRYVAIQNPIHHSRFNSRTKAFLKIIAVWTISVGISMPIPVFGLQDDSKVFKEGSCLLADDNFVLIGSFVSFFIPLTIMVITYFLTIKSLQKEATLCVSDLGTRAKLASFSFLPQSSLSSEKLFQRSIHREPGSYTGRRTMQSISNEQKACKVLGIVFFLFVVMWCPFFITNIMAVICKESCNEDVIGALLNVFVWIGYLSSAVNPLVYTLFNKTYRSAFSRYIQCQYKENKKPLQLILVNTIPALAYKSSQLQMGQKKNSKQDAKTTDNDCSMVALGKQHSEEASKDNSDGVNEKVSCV

Compound | Ki [1] [nM] | Ki [2] [nM] | Ki [3] [nM] | Ki [4] [nM] | Activity [11] | Activity [16] | also measured
CCCS(=O)(=O)Nc1cccc(CCN2CCN(c3cccc4nc(C)ccc34)CC2)c1 | 0.631 | 1.58 | 2 | – | – | – | –
Cc1ccc2c(N3CCN(CCc4cccc(N)c4)CC3)cccc2n1 | 0.501 | 15.8 | 7.94 | – | – | – | –
CC(=O)N(C)c1cccc(CCN2CCN(c3cccc4nc(C)ccc34)CC2)c1 | 0.316 | 2 | 12.6 | – | – | – | Intrinsic activity [14]: 0; Intrinsic activity [13]: 0.1; Intrinsic activity [15]: 0.2
Cc1ccc2c(N3CCN(CCc4cccc(N5CCCNC5=O)c4)CC3)cccc2n1 | 0.316 | 3.16 | 39.8 | – | – | – | –
Cc1ccc2c(N3CCN(CCc4cccc(NC(=O)c5csc(C)n5)c4)CC3)cccc2n1 | 0.398 | 0.794 | 3.16 | 501 | Active | Active | Activity [12]: Active; Ki [7]: 316 nM
COc1ccccc1C(=O)Nc1cccc(CCN2CCN(c3cccc4nc(C)ccc34)CC2)c1 | 0.631 | 2.51 | 3.98 | 794 | – | – | –
Cc1ccc2c(N3CCN(CCc4cccc(NC(=O)c5ccc(F)cc5)c4)CC3)cccc2n1 | 0.398 | 1.26 | 5.01 | 794 | Active | Active | Intrinsic activity [14]: 0
CC(=O)Nc1cccc(CCN2CCN(c3cccc4nc(C)ccc34)CC2)c1 | 0.251 | 1 | 0.501 | 1260 | – | – | Ki [5]: 158 nM; Ki (D(3) dopamine receptor): 158 nM; Ki [6]: > 3980 nM; Ki [8]: 251 nM; Ki [9]: 63.1 nM; Ki [10]: 1000 nM; Ki (D(2) dopamine receptor): 398 nM
Cc1ccc2c(N3CCN(CCc4cccc(NC(=O)C(C)(C)C)c4)CC3)cccc2n1 | 0.316 | 6.31 | 2 | 1580 | Active | Active | Activity [12]: Active
COc1ccc(C(=O)Nc2cccc(CCN3CCN(c4cccc5nc(C)ccc45)CC3)c2)cc1 | 0.501 | 3.16 | 3.98 | 1260 | Active | Active | Activity [12]: Active
Cc1ccc2c(N3CCN(CCc4cccc(NC(=O)Nc5ccc(F)cc5)c4)CC3)cccc2n1 | 0.501 | 2.51 | 3.16 | 1260 | – | – | –
Cc1ccc2c(OCCN3CCC(Cc4cccc(NS(C)(=O)=O)c4)CC3)cccc2n1 | – | – | – | – | – | Active | Intrinsic activity [14]: 0; Intrinsic activity [15]: 0.3
Cc1ccc2c(N3CCN(CCc4cccc(NC(=O)Nc5cccc(F)c5)c4)CC3)cccc2n1 | 0.631 | 3.98 | 3.98 | 2510 | Active | – | Intrinsic activity [14]: 0; Intrinsic activity [13]: 0
Cc1ccc2c(N3CCN(CCc4ccc5c(c4)NC(=O)CO5)CC3)cccc2n1 | – | – | – | – | – | – | Intrinsic activity [13]: 0.2; Intrinsic activity [15]: 0.1
Cc1ccc2c(N3CCN(CCc4cccc(NC(=O)c5cccc(F)c5)c4)CC3)cccc2n1 | 0.316 | 0.631 | 3.16 | 631 | Active | Active | Activity [12]: Active
Cc1ccc2c(N3CCN(CCc4cccc(N5C(=O)CCC5=O)c4)CC3)cccc2n1 | 1.58 | 3.16 | 39.8 | 20000 | – | – | –

Continued by falling Ki [1], values first:

Ki [1] [nM] | Ki [2] [nM] | Ki [3] [nM] | Ki [4] [nM] | Activity [11] | Activity [16] | Compound | also measured
0.251 | 1 | 3.16 | 631 | – | Active | Cc1ccc2c(N3CCN(CCc4cccc(NC(=O)c5ccccc5F)c4)CC3)cccc2n1 | Activity [12]: Active; Intrinsic activity [15]: 0
0.251 | 2.51 | 31.6 | – | – | – | Cc1ccc2c(N3CCN(CCc4cccc(N5CCCOC5=O)c4)CC3)cccc2n1 | –
0.251 | 7.94 | 3.98 | 794 | – | – | Cc1ccc2c(N3CCN(CCc4cccc(NC(=O)NC(C)(C)C)c4)CC3)cccc2n1 | –
0.251 | 0.398 | – | 501 | Active | – | COC(=O)Nc1cccc(CCN2CCN(c3cccc4nc(C)ccc34)CC2)c1 | Ki [5]: 200 nM; Ki (D(3) dopamine receptor): 100 nM; Intrinsic activity [14]: 0; Ki [6]: > 1580 nM; Ki [8]: 200 nM; Ki [9]: 25.1 nM; Ki [10]: 794 nM; Intrinsic activity [13]: 0; Ki (D(2) dopamine receptor): 200 nM
0.251 | 0.398 | 2 | 501 | – | Active | Cc1ccc2c(N3CCN(CCc4cccc(NC(=O)c5scnc5C)c4)CC3)cccc2n1 | Activity [12]: Active; Intrinsic activity [15]: 0
0.2 | 3.16 | 1 | 2000 | – | – | Cc1ccc2c(N3CCN(CCc4cccc(NC(=O)Nc5ccccc5F)c4)CC3)cccc2n1 | –
0.2 | 2 | 1.26 | 1260 | Active | – | CCC(=O)Nc1cccc(CCN2CCN(c3cccc4nc(C)ccc34)CC2)c1 | Activity [12]: Active; Intrinsic activity [13]: 0
0.2 | 0.501 | 1.26 | 398 | – | – | Cc1ccc2c(N3CCN(CCc4cccc(NC(=O)c5cnccn5)c4)CC3)cccc2n1 | Ki [5]: 794 nM; Ki (D(3) dopamine receptor): 79.4 nM; Ki [6]: 794 nM; Ki [8]: 158 nM; Ki [9]: 200 nM; Ki [10]: > 1580 nM; Ki (D(2) dopamine receptor): 200 nM
0.158 | 5.01 | 2 | 794 | – | – | CCCNC(=O)Nc1cccc(CCN2CCN(c3cccc4nc(C)ccc34)CC2)c1 | –
0.158 | 2 | 1.58 | 1260 | Active | Active | Cc1ccc2c(N3CCN(CCc4cccc(NC(=O)C(C)C)c4)CC3)cccc2n1 | Activity [12]: Active
0.158 | 0.501 | 1.58 | 316 | – | – | Cc1ccc2c(N3CCN(CCc4cccc(-n5cccn5)c4)CC3)cccc2n1 | Ki [5]: 79.4 nM; Ki (D(3) dopamine receptor): 50.1 nM; Ki [6]: > 10000 nM; Ki [8]: 398 nM; Ki [9]: 126 nM; Ki [10]: 2000 nM; Ki (D(2) dopamine receptor): 398 nM
0.158 | 2 | 1.58 | 1260 | – | – | COc1cccc(C(=O)Nc2cccc(CCN3CCN(c4cccc5nc(C)ccc45)CC3)c2)c1 | –
0.126 | 0.794 | 0.794 | 3160 | – | – | Cc1ccc2c(N3CCN(CCc4cccc(NS(C)(=O)=O)c4)CC3)cccc2n1 | Ki [5]: 398 nM; Ki (D(3) dopamine receptor): 200 nM; Ki [6]: > 2510 nM; Ki [7]: 501 nM; Ki [8]: 794 nM; Ki [9]: 100 nM; Ki [10]: 3160 nM; Ki (D(2) dopamine receptor): 398 nM
0.126 | 1.26 | 1.26 | 794 | – | – | CCOC(=O)Nc1cccc(CCN2CCN(c3cccc4nc(C)ccc34)CC2)c1 | –
